Test results reported in ChEMBL document CHEMBL3124833, “Achiral pyrazinone-based inhibitors of the hepatitis C virus NS3 protease and drug-resistant variants with elongated substituents directed toward the S2 pocket” (J Med Chem, 2014).
Converted amounts (≈) assume the structure as drawn.

Experiments:
[1] = Inhibition of full-length wild-type HCV NS3 protease; parameters: species or system Hepacivirus hominis
Method in brief: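 Ki was determined in vitro with full-length NS3 protease (genotype 1a construct, expressed and purified by earlier methods) and the central part of NS4A as cofactor.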

[2] = Apparent permeability from apical to basolateral side in human Caco2 cells at 10 uM by LC-MS analysis; format: ADME, cell-based; conditions: Caco-2
Method in brief: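 Apparent permeability coefficients (Papp) were derived from transport rates across Caco-2 cell monolayers. The assay used a modified, more physiological medium because the compounds adsorbed strongly to plasticware.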

NS3 protease [3] = target: NS3 protease (Hepatitis C virus subtype 1b, UniProt Q0ZMF1, A156T); experiment: Inhibition of full-length HCV NS3 protease A156T mutant; parameters: species or system Hepacivirus hominis
Method in brief: (§1)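 Ki determined in vitro against full-length NS3 protease variants carrying A156T, D168V or R155K substitutions, with the central part of NS4A as cofactor. Enzymes were expressed and purified by previously published methods. The R155K variant (genotype 1a) had the Arg→Lys change introduced at position 155 by PCR.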

NS3 protease [4] = target: NS3 protease (Hepacivirus C, UniProt C1KIQ2, D168V); experiment: Inhibition of full-length HCV NS3 protease D168V mutant; parameters: species or system Hepacivirus hominis; method in brief: as §1
[5] = Intrinsic clearance in human liver microsomes at 1 uM up to 40 mins by LC-MS/MS analysis in presence of NADPH; format: ADME
Method in brief: (§2)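 Compounds were incubated with pooled human liver microsomes (0.5 mg/mL) over 0–40 min. In vitro t1/2 and intrinsic clearance (Clint, μL/min/mg) were calculated with previously published models.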

[6] = Solubility of the compound in phosphate buffered saline at pH 7.4 after 1 hr by LC-MS/MS analysis; format: physicochemical
Method in brief: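 Solubility was measured in phosphate-buffered saline at pH 7.4 with a final DMSO concentration of 1%.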

[7] = Half life in human liver microsomes at 1 uM by LC-MS/MS analysis; format: ADME; method in brief: as §2

Question: With `Cc1c(Cl)nc(NC(=O)OC(C)(C)C)c(=O)n1C(C(=O)Nc1ccccc1C(=O)NS(=O)(=O)c1ccc(C(F)(F)F)cc1)c1ccccc1` (configuration not stated) as the molecule, how does the Ki [1] read?
Answer: The Ki was 3800 nM.

Question: With `CC(C)(C)NC(=O)Nc1nc(Cl)c(-c2ccc(Br)cc2)n(CC(=O)Nc2ccccc2C(=O)NS(=O)(=O)c2ccc(C(F)(F)F)cc2)c1=O` as the molecule, how does the Ki [1] read?
Answer: Its Ki is 380 nM.

Question: For `CC(C)(C)NC(=O)Nc1nc(Cl)c(-c2cccc(Br)c2)n(CC(=O)Nc2ccccc2C(=O)NS(=O)(=O)c2ccc(C(F)(F)F)cc2)c1=O`, which Ki [1] is on record?
Answer: Its Ki is 600 nM.

Question: Which Ki [1] does the source give for `CC(C)(C)NC(=O)Nc1nc(Cl)c(-c2ccccc2Br)n(CC(=O)Nc2ccccc2C(=O)NS(=O)(=O)c2ccc(C(F)(F)F)cc2)c1=O` here?
Answer: The Ki was 400 nM.

Question: Which Ki [1] does the source give for `CC(C)(C)NC(=O)Nc1nc(Cl)c(Cc2ccc(Br)cc2)n(CC(=O)Nc2ccccc2C(=O)NS(=O)(=O)c2ccc(C(F)(F)F)cc2)c1=O` here?
Answer: Its Ki is 440 nM.

Question: For `CC(C)(C)NC(=O)Nc1nc(Cl)c(Cc2cccc(Br)c2)n(CC(=O)Nc2ccccc2C(=O)NS(=O)(=O)c2ccc(C(F)(F)F)cc2)c1=O`, which Ki [1] is on record?
Answer: Its Ki is 290 nM.

Question: With `CC(C)(C)NC(=O)Nc1nc(Cl)c(Cc2ccccc2Br)n(CC(=O)Nc2ccccc2C(=O)NS(=O)(=O)c2ccc(C(F)(F)F)cc2)c1=O` as the molecule, how does the Ki [1] read?
Answer: The Ki was 250 nM.

Question: With `CC(C)(C)NC(=O)Nc1nc(Cl)c(-c2ccc(-c3cccnc3)cc2)n(CC(=O)Nc2ccccc2C(=O)NS(=O)(=O)c2ccc(C(F)(F)F)cc2)c1=O` as the molecule, how does the Papp A→B at 10 µM [2] read?
Answer: The Papp A→B at 10 µM was 7 ×10⁻⁶ cm/s.

Question: What about the Ki [1] of the same molecule?
Answer: The Ki was 440 nM.

Question: What about the Ki (NS3 protease [3]) of the same molecule?
Answer: The Ki was 740 nM.

Question: And the Ki (NS3 protease [4])?
Answer: Its Ki is 1520 nM.

Question: What about the microsomal CLint at 1 µM [5] of the same molecule?
Answer: The microsomal CLint at 1 µM was 17 µL/min/mg.

Question: What about the solubility at 1 h [6] of the same molecule?
Answer: The solubility at 1 h was 53 µM (≈ 41.5 µg/mL).

Question: And the half-life at 1 µM [7]?
Answer: Its half-life at 1 µM is 82 min.

Question: With `CC(C)(C)NC(=O)Nc1nc(Cl)c(-c2cccc(-c3cccnc3)c2)n(CC(=O)Nc2ccccc2C(=O)NS(=O)(=O)c2ccc(C(F)(F)F)cc2)c1=O` as the molecule, how does the Ki [1] read?
Answer: Its Ki is 390 nM.

Question: Which Ki [1] does the source give for `CC(C)(C)NC(=O)Nc1nc(Cl)c(-c2ccccc2-c2cccnc2)n(CC(=O)Nc2ccccc2C(=O)NS(=O)(=O)c2ccc(C(F)(F)F)cc2)c1=O` here?
Answer: Its Ki is 2100 nM.

Question: Which Ki [1] does the source give for `CC(C)(C)NC(=O)Nc1nc(Cl)c(Cc2ccc(-c3cccnc3)cc2)n(CC(=O)Nc2ccccc2C(=O)NS(=O)(=O)c2ccc(C(F)(F)F)cc2)c1=O` here?
Answer: Its Ki is 540 nM.

Question: For `CC(C)(C)NC(=O)Nc1nc(Cl)c(Cc2cccc(-c3cccnc3)c2)n(CC(=O)Nc2ccccc2C(=O)NS(=O)(=O)c2ccc(C(F)(F)F)cc2)c1=O`, which Ki [1] is on record?
Answer: The Ki was 810 nM.

Question: Which Ki [1] does the source give for `CC(C)(C)NC(=O)Nc1nc(Cl)c(Cc2ccccc2-c2cccnc2)n(CC(=O)Nc2ccccc2C(=O)NS(=O)(=O)c2ccc(C(F)(F)F)cc2)c1=O` here?
Answer: Its Ki is 1100 nM.

Question: Which Ki [1] does the source give for `CC(C)(C)NC(=O)Nc1nc(Cl)c(Cc2ccccc2)n(C(C(=O)Nc2ccccc2C(=O)NS(=O)(=O)c2ccc(C(F)(F)F)cc2)c2ccccc2)c1=O` (configuration not stated) here?
Answer: The Ki was 700 nM.

Question: For `CC(C)(C)NC(=O)Nc1nc(Cl)cn(CC(=O)Nc2ccccc2C(=O)NS(=O)(=O)c2ccc(C(F)(F)F)cc2)c1=O`, which Ki [1] is on record?
Answer: Its Ki is 1900 nM.

Question: With `CC(C)(C)NC(=O)Nc1nc(Cl)c(CCc2ccccc2)n(CC(=O)Nc2ccccc2C(=O)NS(=O)(=O)c2ccc(C(F)(F)F)cc2)c1=O` as the molecule, how does the Papp A→B at 10 µM [2] read?
Answer: The Papp A→B at 10 µM was 0.3 ×10⁻⁶ cm/s.

Question: And the Ki [1]?
Answer: Its Ki is 120 nM.

Question: What about the microsomal CLint at 1 µM [5] of the same molecule?
Answer: Its microsomal CLint at 1 µM is less than 13 µL/min/mg.

Question: And the solubility at 1 h [6]?
Answer: Its solubility at 1 h is 23 µM (≈ 16.9 µg/mL).

Question: And the half-life at 1 µM [7]?
Answer: The half-life at 1 µM was greater than 100 min.

Question: With `CC(C)(C)NC(=O)Nc1nc(Cl)c(CCCc2ccccc2)n(CC(=O)Nc2ccccc2C(=O)NS(=O)(=O)c2ccc(C(F)(F)F)cc2)c1=O` as the molecule, how does the Ki [1] read?
Answer: The Ki was 140 nM.

Question: With `CC(C)(C)NC(=O)Nc1nc(Cl)c(COCc2ccccc2)n(CC(=O)Nc2ccccc2C(=O)NS(=O)(=O)c2ccc(C(F)(F)F)cc2)c1=O` as the molecule, how does the Papp A→B at 10 µM [2] read?
Answer: The Papp A→B at 10 µM was 4 ×10⁻⁶ cm/s.

Question: What about the Ki [1] of the same molecule?
Answer: The Ki was 560 nM.

Question: What about the microsomal CLint at 1 µM [5] of the same molecule?
Answer: The microsomal CLint at 1 µM was 17 µL/min/mg.

Question: And the solubility at 1 h [6]?
Answer: The solubility at 1 h was 22 µM (≈ 16.5 µg/mL).

Question: What about the half-life at 1 µM [7] of the same molecule?
Answer: The half-life at 1 µM was 81 min.

Question: Which Ki [1] does the source give for `CC(C)(C)NC(=O)Nc1nc(Cl)c(Cc2ccc3ccccc3c2)n(CC(=O)Nc2ccccc2C(=O)NS(=O)(=O)c2ccc(C(F)(F)F)cc2)c1=O` here?
Answer: The Ki was 330 nM.

Question: Which Ki [1] does the source give for `CC(C)(C)NC(=O)Nc1nc(Cl)c(Cc2cccc3ccccc23)n(CC(=O)Nc2ccccc2C(=O)NS(=O)(=O)c2ccc(C(F)(F)F)cc2)c1=O` here?
Answer: Its Ki is 290 nM.

Question: Which results are given for `CCCCCc1c(Cl)nc(NC(=O)NC(C)(C)C)c(=O)n1CC(=O)Nc1ccccc1C(=O)NS(=O)(=O)c1ccc(C(F)(F)F)cc1`?
Answer: Papp A→B at 10 µM [2]: 0.04 ×10⁻⁶ cm/s; Ki [1]: 160 nM; microsomal CLint at 1 µM [5]: 33 µL/min/mg; solubility at 1 h [6]: 21 µM (≈ 14.7 µg/mL); half-life at 1 µM [7]: 42 min

Question: Which Papp A→B at 10 µM [2] does the source give for `CC(C)(C)NC(=O)Nc1nc(Cl)c(CCC2CCCCC2)n(CC(=O)Nc2ccccc2C(=O)NS(=O)(=O)c2ccc(C(F)(F)F)cc2)c1=O` here?
Answer: The Papp A→B at 10 µM was 0.12 ×10⁻⁶ cm/s.

Question: What about the Ki [1] of the same molecule?
Answer: Its Ki is 110 nM.

Question: And the Ki (NS3 protease [3])?
Answer: Its Ki is 170 nM.

Question: What about the Ki (NS3 protease [4]) of the same molecule?
Answer: The Ki was 320 nM.

Question: And the microsomal CLint at 1 µM [5]?
Answer: Its microsomal CLint at 1 µM is 52 µL/min/mg.

Question: What about the solubility at 1 h [6] of the same molecule?
Answer: The solubility at 1 h was 31 µM (≈ 22.9 µg/mL).

Question: What about the half-life at 1 µM [7] of the same molecule?
Answer: The half-life at 1 µM was 27 min.

Question: For `Cc1c(Cl)nc(NC(=O)NC(C)(C)C)c(=O)n1C(C(=O)NC(CC1CCC1)C(=O)C(N)=O)c1ccccc1` (configuration not stated), which Ki [1] is on record?
Answer: Its Ki is 6200 nM.

Question: For `CC(C)(C)NC(=O)Nc1nc(Cl)c(Cc2ccccc2)n(CC(=O)Nc2ccccc2C(=O)NS(=O)(=O)c2ccc(C(F)(F)F)cc2)c1=O`, which Ki [1] is on record?
Answer: Its Ki is 660 nM.

Question: For `CC(C)(C)NC(=O)Nc1nc(Cl)c(Cc2ccccc2)n(CC(=O)NC(CC2CCC2)C(=O)C(N)=O)c1=O` (configuration not stated), which Ki [1] is on record?
Answer: Its Ki is 7100 nM.

Question: For `Cc1c(Cl)nc(NC(=O)NC(C)(C)C)c(=O)n1C(C(=O)Nc1ccccc1C(=O)NS(=O)(=O)c1ccc(C(F)(F)F)cc1)c1ccccc1` (racemic), which Papp A→B at 10 µM [2] is on record?
Answer: Its Papp A→B at 10 µM is 1.1 ×10⁻⁶ cm/s.

Question: What about the Ki [1] of the same molecule?
Answer: The Ki was 390 nM.

Question: What about the Ki (NS3 protease [3]) of the same molecule?
Answer: Its Ki is 930 nM.

Question: What about the Ki (NS3 protease [4]) of the same molecule?
Answer: The Ki was 1260 nM.

Question: What about the microsomal CLint at 1 µM [5] of the same molecule?
Answer: Its microsomal CLint at 1 µM is 26 µL/min/mg.

Question: And the solubility at 1 h [6]?
Answer: The solubility at 1 h was 38 µM (≈ 27.3 µg/mL).

Question: What about the half-life at 1 µM [7] of the same molecule?
Answer: Its half-life at 1 µM is 54 min.

Question: For `COc1ccc2c(O[C@@H]3C[C@H]4C(=O)N[C@]5(C(=O)O)C[C@H]5/C=C\CCCCC[C@H](NC(=O)OC5CCCC5)C(=O)N4C3)cc(-c3csc(NC(C)C)n3)nc2c1` [CILUPREVIR], which Ki [1] is on record?
Answer: The Ki was 0.089 nM.

Question: What about the Ki (NS3 protease [3]) of the same molecule?
Answer: The Ki was 120 nM.

Question: What about the Ki (NS3 protease [4]) of the same molecule?
Answer: Its Ki is 200 nM.

Question: Which results are given for `CCC[C@H](NC(=O)[C@@H]1[C@H]2CCC[C@H]2CN1C(=O)[C@@H](NC(=O)[C@@H](NC(=O)c1cnccn1)C1CCCCC1)C(C)(C)C)C(=O)C(=O)NC1CC1` [TELAPREVIR]?
Answer: Ki [1]: 15 nM; Ki (NS3 protease [3]): 6100 nM; Ki (NS3 protease [4]): 3.9 nM
